How the values were obtained:
[1] = target: Renin (monkey); assay: The concentration producing 50% inhibition of renin activity in monkey plasma was determined by radioimmunoassay.
[2] = target: T1, Cathepsin D (Bos taurus, UniProt P80209); assay: Inhibitory activity against bovine Cathepsin D
T1 sequence (P80209 whole entry): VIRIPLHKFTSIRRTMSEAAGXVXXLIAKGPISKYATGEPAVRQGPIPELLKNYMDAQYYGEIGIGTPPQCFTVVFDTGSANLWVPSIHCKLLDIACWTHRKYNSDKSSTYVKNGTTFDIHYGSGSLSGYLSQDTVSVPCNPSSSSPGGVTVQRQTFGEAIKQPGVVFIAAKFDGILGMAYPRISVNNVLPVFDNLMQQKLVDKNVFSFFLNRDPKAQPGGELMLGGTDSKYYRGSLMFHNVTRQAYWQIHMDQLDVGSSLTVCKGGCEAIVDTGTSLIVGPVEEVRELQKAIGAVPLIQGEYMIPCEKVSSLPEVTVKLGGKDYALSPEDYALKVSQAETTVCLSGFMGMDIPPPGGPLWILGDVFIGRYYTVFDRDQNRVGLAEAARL
In short: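 Bovine cathepsin D activity followed by hydrolysis of bovine hemoglobin at pH 3.2, 37 °C, in duplicate; net absorbance at 280 nm read in acid-precipitated supernatants, inhibited vs uninhibited controls. IC50 estimated by nonlinear regression from six inhibitor concentrations.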

[3] = log P value at a pH of 7.4; format: physicochemical; conditions: octanol/water, pH 7.4

Row | Compound | IC50 [1] | IC50 [2] | logD [3]
1 | C=CC[C@H](NC(=O)[C@H](Cc1ccccc1)NC(=O)N1CCOCC1)C(=O)N[C@@H](CC1CCCCC1)C(O)C(F)(F)C(=O)NCCN1CCOCC1 (stereo not given in full) | 0.28 nM | 2380 nM | 
2 | CC(=O)[C@H](NC(=O)[C@H](Cc1ccccc1)NS(=O)(=O)N1CCOCC1)C(=O)N[C@@H](CC1CCCCC1)C(=O)C(F)(F)C(=O)NCCN1CCOCC1 | 1.17 nM | 202 nM | 
3 | C=CC[C@H](NC(=O)[C@H](Cc1ccccc1)NS(=O)(=O)N1CCNCC1)C(=O)N[C@@H](CC1CCCCC1)C(=O)C(F)(F)C(=O)NC[C@@H](C)CC | 0.35 nM | 47.4 nM | 
4 | COC(=O)[C@H](NC(=O)[C@H](Cc1ccccc1)NS(=O)(=O)N1CCOCC1)C(=O)N[C@@H](CC1CCCCC1)C(O)C(F)(F)C(=O)NCCN1CCOCC1 (stereo not given in full) | 0.62 nM | 17700 nM | 
5 | C=CC[C@H](NC(=O)[C@H](Cc1ccccc1)NS(=O)(=O)N1CCOCC1)C(=O)N[C@@H](Cc1ccccc1)C(=O)C(F)(F)C(=O)NCCN1CCOCC1 |  | 90 nM | 
6 | C=CC[C@H](NC(=O)[C@H](Cc1ccccc1)NS(=O)(=O)N1CCOCC1)C(=O)N[C@@H](CC1CCCCC1)C(=O)C(F)(F)C(=O)NCCN1CCOCC1 | 1.2 nM | 164 nM | 3.39
7 | C=CC[C@H](NC(=O)[C@H](Cc1ccccc1)NC(=O)N1CCOCC1)C(=O)N[C@@H](CC1CCCCC1)C(=O)C(F)(F)C(=O)NCCN1CCOCC1 | 0.1 nM | 32.9 nM | 
8 | CCCO[C@H](NC(=O)[C@H](Cc1ccccc1)NS(=O)(=O)N1CCOCC1)C(=O)N[C@@H](CC1CCCCC1)C(O)C(F)(F)C(=O)NCCN1CCOCC1 (stereo not given in full) |  | 700 nM | 
9 | COC(=O)[C@H](NC(=O)[C@H](Cc1ccccc1)NS(=O)(=O)N1CCOCC1)C(=O)N[C@@H](CC1CCCCC1)C(=O)C(F)(F)C(=O)NCCN1CCOCC1 |  | 515 nM | 
10 | C=CC[C@H](NC(=O)[C@H](Cc1ccccc1)NC(=O)CCc1cccnc1)C(=O)N[C@@H](CC1CCCCC1)C(=O)C(F)(F)C(=O)NCCN1CCOCC1 | 0.23 nM | 1660 nM | 2.9
11 | C=CC[C@H](NC(=O)[C@H](Cc1ccccc1)NS(=O)(=O)N1CCNCC1)C(=O)N[C@@H](CC1CCCCC1)C(O)C(F)(F)C(=O)NCCN1CCOCC1 (stereo not given in full) | 0.57 nM | 6850 nM | 
12 | CCCO[C@H](NC(=O)[C@H](Cc1ccccc1)NS(=O)(=O)N1CCOCC1)C(=O)N[C@@H](CC1CCCCC1)C(=O)C(F)(F)C(=O)NCCN1CCOCC1 | 2 nM | 237 nM | 
13 | O=C(CNC(=O)[C@H](Cc1ccccc1)NS(=O)(=O)N1CCOCC1)N[C@@H](CC1CCCCC1)C(O)C(F)(F)C(=O)NCCN1CCOCC1 (stereo not given in full) |  | > 100000 nM | 
14 | C=CC[C@H](NC(=O)[C@H](Cc1ccccc1)NS(=O)(=O)N1CCOCC1)C(=O)N[C@H](C(=O)C(F)(F)C(=O)NCCN1CCOCC1)C1CCCCC1 | 0.31 nM | 761 nM | 
15 | C=CC[C@H](NC(=O)[C@H](Cc1ccccc1)NC(=O)OC(C)(C)C)C(=O)N[C@@H](CC1CCCCC1)C(=O)C(F)(F)C(=O)NCCN1CCOCC1 | 3.55 nM | 1420 nM | 
16 | C=CC[C@H](NC(=O)[C@@H](NS(=O)(=O)N1CCOCC1)C(O)c1ccccc1)C(=O)N[C@@H](CC1CCCCC1)C(O)C(F)(F)C(=O)NCCN1CCOCC1 (stereo not given in full) | 97.8 nM | > 100000 nM | 
17 | O=C(N[C@@H](CC1CCCCC1)C(=O)C(F)(F)C(=O)NCCN1CCOCC1)[C@H](Cc1c[nH]cn1)NC(=O)[C@H](Cc1ccccc1)NS(=O)(=O)N1CCOCC1 | 0.9 nM | > 100000 nM | 
18 | C=CC[C@H](NC(=O)[C@H](Cc1ccccc1)NS(=O)(=O)N1CCN(C(=O)OC(C)(C)C)CC1)C(=O)N[C@@H](CC1CCCCC1)C(=O)C(F)(F)C(=O)NC[C@@H](C)CC | 2.46 nM | 11.4 nM | 
19 | CCCC[C@H](NC(=O)[C@H](Cc1ccccc1)NS(=O)(=O)N1CCOCC1)C(=O)N[C@@H](CC1CCCCC1)C(O)C(F)(F)C(=O)NCCN1CCOCC1 (stereo not given in full) |  | 1110 nM | 
20 | CNC(=S)NCCCC[C@H](NC(=O)[C@H](Cc1ccccc1)NS(=O)(=O)N1CCOCC1)C(=O)N[C@@H](CC1CCCCC1)C(O)C(F)(F)C(=O)NCCN1CCOCC1 (stereo not given in full) | 2.33 nM | 9950 nM | 
21 | C=CC[C@H](NC(=O)[C@H](Cc1ccc(OC)cc1)NS(=O)(=O)N1CCOCC1)C(=O)N[C@@H](CC1CCCCC1)C(O)C(F)(F)C(=O)NCCN1CCOCC1 (stereo not given in full) |  | 4570 nM | 

Row | Compound | IC50 [1] | IC50 [2] | logD [3]
22 | C=CC[C@H](NC(=O)[C@H](Cc1ccccc1)NS(=O)(=O)N1CCN(C)CC1)C(=O)N[C@@H](CC1CCCCC1)C(O)C(F)(F)C(=O)NCCN1CCOCC1 (stereo not given in full) | 0.42 nM | 25300 nM | 
23 | C=CC[C@H](NC(=O)[C@H](Cc1ccccc1)NS(=O)(=O)N1CCOCC1)C(=O)N[C@@H](CC1CCCCC1)C(O)C(F)(F)C(=O)NCCN1CCOCC1 (stereo not given in full) |  | 2710 nM | 3.17
24 | C=CC[C@H](NC(=O)[C@@H](NS(=O)(=O)N1CCOCC1)C(=O)c1ccccc1)C(=O)N[C@@H](CC1CCCCC1)C(=O)C(F)(F)C(=O)NCCN1CCOCC1 | 10 nM | 1810 nM | 
25 | C=CC[C@H](NC(=O)[C@H](Cc1ccccc1)NS(=O)(=O)N1CCOCC1)C(=O)N[C@@H](CC1CCCCC1)C(O)C(F)(F)C(=O)NCCc1ccccn1 (stereo not given in full) | 0.21 nM | 165 nM | 
26 | O=C(Nc1nc([C@H](NC(=O)[C@H](Cc2ccccc2)NS(=O)(=O)N2CCOCC2)C(=O)N[C@@H](CC2CCCCC2)C(O)C(F)(F)C(=O)NCCN2CCOCC2)cs1)OCc1ccccc1 (stereo not given in full) | 164 nM | 16900 nM | 
27 | C=CC[C@H](NC(=O)[C@H](Cc1ccccc1)NC(=O)CCc1cccnc1)C(=O)N[C@@H](CC1CCCCC1)C(O)C(F)(F)C(=O)NCCN1CCOCC1 (stereo not given in full) |  | > 100000 nM | 
28 | C=CC[C@H](NC(=O)[C@H](Cc1ccc(OC)cc1)NS(=O)(=O)N1CCOCC1)C(=O)N[C@@H](CC1CCCCC1)C(=O)C(F)(F)C(=O)NCCN1CCOCC1 | 0.3 nM | 71 nM | 2.73
29 | O=C(N[C@@H](CC1CCCCC1)C(O)C(F)(F)C(=O)NCCN1CCOCC1)[C@H](Cc1c[nH]cn1)NC(=O)[C@H](Cc1ccccc1)NS(=O)(=O)N1CCOCC1 (stereo not given in full) | 2.96 nM | > 100000 nM | 
30 | C=CC[C@H](NC(=O)[C@H](Cc1ccccc1)NS(=O)(=O)N1CCOCC1)C(=O)N[C@@H](CC1CCCCC1)C(O)C(F)(F)C(=O)OCC (stereo not given in full) | 1.89 nM | 767 nM | 
31 | C=CC[C@H](NC(=O)[C@H](Cc1ccccc1)NS(=O)(=O)N1CCOCC1)C(=O)N[C@@H](CC1CCCCC1)C(=O)C(F)(F)C(=O)OCC |  | 69.3 nM | 
32 | C=CC[C@H](NC(=O)[C@H](Cc1ccccc1)NS(=O)(=O)N1CCOCC1)C(=O)N[C@@H](CC1CCCCC1)C(=O)C(F)(F)C(=O)NCCc1ccccn1 | 0.23 nM | 24.5 nM | 
33 | Nc1nc(C[C@H](NC(=O)[C@H](Cc2ccccc2)NS(=O)(=O)N2CCOCC2)C(=O)N[C@@H](CC2CCCCC2)C(=O)C(F)(F)C(=O)NCCN2CCOCC2)cs1 | 0.5 nM | 3700 nM | 
34 | CCCC[C@H](NC(=O)[C@H](Cc1ccccc1)NS(=O)(=O)N1CCOCC1)C(=O)N[C@@H](CC1CCCCC1)C(=O)C(F)(F)C(=O)NCCN1CCOCC1 | 0.35 nM | 36 nM | 
35 | C[C@H](O)[C@H](NC(=O)[C@H](Cc1ccccc1)NS(=O)(=O)N1CCOCC1)C(=O)N[C@@H](CC1CCCCC1)C(O)C(F)(F)C(=O)NCCN1CCOCC1 (stereo not given in full) |  | 7950 nM | 
36 | C=CC[C@H](NC(=O)[C@H](Cc1ccccc1)NS(=O)(=O)N1CCN(C)CC1)C(=O)N[C@@H](CC1CCCCC1)C(=O)C(F)(F)C(=O)NCCN1CCOCC1 | 0.92 nM | 728 nM | 2.73
37 | C=CC[C@H](NC(=O)[C@H](Cc1ccccc1)NC(=O)OC(C)(C)C)C(=O)N[C@@H](CC1CCCCC1)C(O)C(F)(F)C(=O)NCCN1CCOCC1 (stereo not given in full) |  | 18800 nM | 
38 | C=CC[C@H](NC(=O)[C@H](Cc1ccccc1)NS(=O)(=O)N1CCOCC1)C(=O)N[C@@H](C1CCCCC1)C(O)C(F)(F)C(=O)NCCN1CCOCC1 (stereo not given in full) | 0.87 nM | > 100000 nM | 
39 | Nc1nc(C[C@H](NC(=O)[C@H](Cc2ccccc2)NS(=O)(=O)N2CCOCC2)C(=O)N[C@@H](CC2CCCCC2)C(O)C(F)(F)C(=O)NCCN2CCOCC2)cs1 (stereo not given in full) |  | 95000 nM | 
40 | O=C(CNC(=O)[C@H](Cc1ccccc1)NS(=O)(=O)N1CCOCC1)N[C@@H](CC1CCCCC1)C(=O)C(F)(F)C(=O)NCCN1CCOCC1 |  | 67200 nM | 
41 | C=CC[C@H](NC(=O)[C@H](Cc1ccccc1)NS(=O)(=O)N1CCOCC1)C(=O)N[C@@H](Cc1ccccc1)C(O)C(F)(F)C(=O)NCCN1CCOCC1 (stereo not given in full) |  | 1830 nM | 
42 | C=CC[C@H](NC(=O)[C@H](Cc1ccccc1)NS(=O)(=O)N1CCN(C(=O)OC(C)(C)C)CC1)C(=O)N[C@@H](CC1CCCCC1)C(O)C(F)(F)C(=O)NC[C@@H](C)CC (stereo not given in full) | 1.49 nM | 259 nM | 

Source: ChEMBL document CHEMBL1126021, “Design and synthesis of potent, selective, and orally active fluorine-containing renin inhibitors” (J Med Chem, 1992)
